Screening results deposited in PubChem by Broad Institute.
Rows were chosen to be rich in hits. Some 2.1% of all compounds tested hit in one or more screens of this group.
Shn3 3UTR inh – Schnurri-3 reporter inhibition in Clone20 osteoblasts | Clone20 osteoblast Shn3 3'UTR firefly luciferase, 24 h | inhibition, % at 12.5 µM | 360,000 compounds, 0.52% hits;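 active means mean inhibition of at least 75% with every replicate also reaching 75%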;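 further: 0% = median of neutral control wells and 100% = pilot-screen positive control compound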
EWS-Fli block – blocks EWS/Fli oncoprotein-driven transcription | A673 NR0B1-luciferase reporter, viability-normalised | 350,000 compounds, 0.67% hits | AID 651661 | inhibition, % at 12.6 µM;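 active means mean inhibition of at least 50% after viability correction, with every replicate also passing that limit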;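 further: firefly luciferase signal divided by Alamar Blue viability fluorescence both relative to DMSO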
PAX8 reporter – PAX8 transcriptional activity inhibition; inhibition, % at 12.6 µM; 360,000 compounds, 1.2% hits; AID 652154; RMG-I TPO-luciferase reporter, SteadyGlo, 24 h;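 active means mean replicate inhibition at least 60% with every replicate also reaching 60%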;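 further: luciferase light reporting Pax8 driven TPO promoter activity; plate controls were median of neutral control wells for no effect and mitoxantrone controls for full effect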
aSyn UTR inh – MLPCN primary screen, SNCA 5' untranslated region | alpha-synuclein 5'UTR reporter, inhibitor activity | 300,000 compounds, 0.82% hits | inhibition, % (tested at 7.5 µM); in the data active means inhibition above about 60%;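 further: H4 neuroglioblastoma cells stably carrying SNCA 5'UTR luciferase fusion; 0% = DMSO wells and 100% = positive control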
FN deposit inh – fibronectin deposition inhibition. AH1F fibroblasts, Alexa488-fibronectin deposition fluorescence, overnight. inhibition, % at 12.6 µM. 350,000 compounds, 0.086% hits. AID 743247;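 active means mean inhibition across replicates of 30% or more, regardless of how many single replicates reach that level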;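 further: positive control wells lacked labelled fibronectin entirely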
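Material: AH1F fibroblast monolayer depositing Alexa488-labelled fibronectin into matrix / Amount: 10000 AH1F cells per well / Signal: fluorescence 485/525 nm / Medium: DMEM, 2% serum / Compound: single dose, pinned / Incubation: 1 h cell adhesion before compound, then overnight fibronectin incubation / Reagent: Alexa488-FN, 24 nM final / Read-out: inhibition of fibronectin deposition signal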
LMP1 NFkB inh – reduces LMP1-driven NF-kappaB luciferase signal; AID 504558; LMP1-induced NF-kappaB luciferase reporter cells, luminescence; 350,000 compounds, 0.69% hits; inhibition, % at 12.5 µM; in the data active means inhibition above about 41%;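 further: 0% = neutral control wells and 100% = reference inhibitor control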
An asterisk follows results filed as active; . = no result given.

SMILES	Shn3 3UTR inh	EWS-Fli block	PAX8 reporter	aSyn UTR inh	FN deposit inh	LMP1 NFkB inh
C[C@H](CO)N1C[C@H](C)[C@H](CN(C)C(=O)[C@H](Cc2ccccc2)N(C)C)OCc2ccccc2-c2c(n(C)c3ccccc23)C1=O	.	14.3	115.9*	.	12.6	.
CCCNC(=O)Nc1ccc2c(c1)OC[C@H](C)N(C(=O)C1CC1)C[C@@H](C)[C@@H](OC)CN(C)C2=O	.	-4.0	-9.5	.	-8.3	.
COc1ccc(N2CCN(Cc3cc(=O)oc4cc(-c5ccccc5)c(O)cc34)CC2)cc1	17.5	.	.	73.1*	.	-52.5
COc1ccc(CN(C)C[C@@H]2Oc3ccc(NS(C)(=O)=O)cc3C(=O)N([C@H](C)CO)C[C@@H]2C)cc1	.	-4.2	3.8	.	.	.
O=C(N/N=C/c1ccc[nH]1)c1ccc(COc2cccc3cccnc23)cc1	90.3*	23.2	78.7*	104.0*	0.1	47.3*
O=C(C[C@H]1C=C[C@H](NC(=O)C2CCOCC2)[C@H](CO)O1)Nc1nccs1	.	2.1	.	.	.	.
COc1ccc(NC(=O)c2cc(C)nc3ccccc23)cc1S(=O)(=O)N1CCOCC1	-4.7	-4.2	-12.3	.	6.0	-1.7
O=C(C[C@H]1C[C@@H]2c3cc(NC(=O)C4CCC4)ccc3O[C@@H]2[C@@H](CO)O1)NCCc1ccccc1	.	-3.5	18.6	.	.	.
Cc1cccc(N(C)S(=O)(=O)c2ccc(-c3cc(C)no3)s2)c1	-11.9	53.6*	38.3	87.9*	-12.2	1.2
C[C@H](CO)N1C[C@H](C)[C@@H](CN(C)C(=O)Nc2ccc(F)cc2)OCc2ccccc2-c2c(n(C)c3ccccc23)C1=O	.	6.6	100.1*	.	-10.6	.
COc1ccc(/C=N/Nc2nc(Nc3ccccc3)nc(N3CCCC3)n2)cc1[N+](=O)[O-]	13.1	48.1	22.3	22.9	1.0	-82.2
O=C(Nc1nnc(SCc2ccc(F)cc2)s1)C1CC(=O)N(c2ccc3c(c2)OCCO3)C1 (stereo unspecified)	11.8	.	0.6	-17.8	.	8.0
C[C@H](CO)N1C[C@H](C)[C@@H](CN(C)C)Oc2cc(-c3ccccc3)ccc2S1(=O)=O	.	-0.1	-5.1	.	.	.
Oc1c(N=NC(=S)Nc2ccccc2F)c2ccccc2n1Cc1ccccc1	54.8	43.3	21.4	71.7*	.	45.1*
O=C(C[C@@H]1CC[C@@H]2[C@H](COC[C@@H](O)CN2C(=O)c2cnccn2)O1)NCc1ccccc1	.	6.5	-3.1	.	2.9	.
O=C(CCC(=O)c1cccs1)NCc1cccnc1	-4.2	-3.5	2.0	3.0	38.1*	-2.6
COc1cc([C@@H]2c3cc4c(cc3[C@H](O)[C@H]3COC(=O)[C@H]23)OCO4)cc(OC)c1OC	10.3	71.8*	95.2*	94.6*	-29.5	-4.1
CN1c2ccccc2N(C)C1(C)c1ccccc1	79.8	4.7	91.6*	-9.0	6.9	-8.3
C[C@H]1CN([C@@H](C)CO)C(=O)Cc2cc(N(C)C)ccc2O[C@H]1CN(C)Cc1ccccc1	.	-13.7	-33.6	.	.	.
COCC(=O)N1[C@H](CO)[C@@H](c2ccccc2)C12CN(C(=O)NC1CCCCC1)C2	.	3.7	.	.	.	.
CCOc1ccccc1CNC(=O)c1cc2oc3ccccc3c2n1CC	25.4	.	23.3	65.6*	-7.9	22.1
C[C@@H]1CN([C@@H](C)CO)C(=O)c2cc(NS(=O)(=O)c3cccs3)ccc2O[C@@H](C)CCCCO[C@H]1CN(C)Cc1ccc(C(F)(F)F)cc1	.	17.2	83.8*	.	.	.
Cc1cccc(-c2ccc([C@H]3[C@@H](CO)N4CCCCN(S(=O)(=O)c5cccc(C)c5)C[C@@H]34)cc2)c1	.	4.8	95.8*	.	.	.
O=C(CSCC(=O)Nc1ccccc1)N/N=C/c1c(O)ccc2ccccc12	93.4*	.	.	76.3*	-3.2	51.4*
COc1cc(C2c3cc4c(cc3C(O)C3COCC23)OCO4)cc(OC)c1OC (stereo unspecified)	-3.2	-0.6	.	.	2.0	-0.6
COc1c(Cl)cc(C(=O)O)cc1Cl	-2.9	-7.5	.	8.3	.	-3.2
COc1ccc(CNC[C@@H](CCCCN(C)Cc2ccc(OC)cc2)N2C[C@H](c3ccccc3)N(CCc3ccc(Cl)c(Cl)c3)C(=O)C2=O)cc1	94.9*	.	.	92.2*	.	88.8*
CN(Cc1ccccc1)C1=CC(=[N+]2CCCC2)CC(C)(C)C1	87.8*	24.0	57.8	-18.2	-1.5	15.2
